Measurements published in publication PMC11350716 (JACS Au, 2024).

Assays:
VIPR2 = settings: read-out: antagonist activity IC50; cited from earlier work
[1] = type: in vivo; settings: mice, intravenous, 0.02 mg/mouse as ICG, brains harvested after 48 h
Summary of the method: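 Mice received the test compound or free ICG alone by intravenous injection. Brains were harvested 48 h later and imaged for near-infrared ICG fluorescence, with instrument sensitivity set to 1,600–3,000 (fluorescence intensity a.u.).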

Compound | IC50 (VIPR2) | ICG fluorescence in the brain [1]
Ac-(CPPYLP[KYLC)D]LI-NH2 (bicyclic or more) [KS-133] | 0.025 µM | 
CC1(C)C(/C=C/C=C/C=C/C=C2\N(CCCCS(=O)(=O)O)c3ccc4ccccc4c3C2(C)C)=[N+](CCCCS(=O)(=O)[O-])c2ccc3ccccc3c21 [ICG, indocyanine green, reference compound] |  | but not in the brains
CCCC[C@@H]1NC(=O)[C@H](CCC(=O)O)NC(=O)[C@H](C)NC(=O)[C@H](CC(C)C)NC(=O)[C@H](CCCC)NC(=O)[C@H](Cc2ccc(O)cc2)NC(=O)[C@H](CCCCN)NC(=O)[C@H](Cc2ccc(O)cc2)NC(=O)[C@H]([C@@H](C)O)NC(=O)[C@@H](NC(=O)[C@@H]2CCCN2C(=O)[C@@H](NC(=O)CNC(=O)CCOCCOCCOCCOCCn2nnc3c2-c2ccccc2CN(C(=O)CCNC(=O)CCOCCOCCOCCOCCOCCC(=O)NCCC(=O)N2Cc4ccccc4-c4c(nnn4CCNC(=O)CCCCCN4C(=CC=CC=CC=CC5=[N+](CCCCS(=O)(=O)[O-])c6ccc7ccccc7c6C5(C)C)C(C)(C)c5c4ccc4ccccc54)-c4ccccc42)c2ccccc2-3)[C@@H](C)O)CSSC[C@@H](C(=O)O)NC1=O [ICG-KS-487] |  | Fluorescence was clearly observed
